# Experimental data gathered from unrelated publications.
# CA12: Carbonic anhydrase 12 (CA12, Homo sapiens, UniProt O43570)
# USP51: Ubiquitin carboxyl-terminal hydrolase 51 (USP51, Homo sapiens, UniProt Q70EK9)
# DRD3: D(3) dopamine receptor (DRD3, Homo sapiens, UniProt P35462)
# SLC6A3: Sodium-dependent dopamine transporter (SLC6A3, Homo sapiens, UniProt Q01959)
SMILES,target,assay,test system,conditions,inhibition
CCOC(=O)C1CSc2[nH]c(=O)sc2C1c1cn(-c2ccccc2)nc1-c1ccc(Cl)cc1 (stereo not drawn),CA12,"enzyme activity, inhibitor, absorbance",,10 µM,85.5%
O=c1oc2c(O)c(O)cc3c(=O)oc4c(O)c(O)cc1c4c23,USP51,"enzyme activity, inhibitor",,5 µM,33%
COc1cc(C(C)=O)ccc1OCC(O)CN1CCN(c2cc(Cl)ccc2C)CC1 (stereo not drawn),DRD3,"enzyme activity, inhibitor",,10 µM,35.9%
COC(=O)C[C@](O)(CCCC(C)(C)O)C(=O)O[C@@H]1C(OC)=C[C@]23CCCN2CCc2cc4c(cc2[C@H]13)OCO4,USP51,"enzyme activity, inhibitor",,5 µM,0%
CCOC(=O)C1CSc2[nH]c(=O)sc2C1c1cn(-c2ccccc2)nc1-c1ccccc1 (stereo not drawn),CA12,"enzyme activity, inhibitor, absorbance",,10 nM,10.6%
Cc1ccccc1N1CCN(CC(O)COc2ccc(C(=O)c3ccccc3)cc2)CC1 (stereo not drawn),DRD3,"enzyme activity, inhibitor",,10 µM,53.1%
O=c1c(-c2ccc(O)cc2)coc2cc(O[C@@H]3O[C@H](CO)[C@@H](O)[C@H](O)[C@H]3O)ccc12,USP51,"enzyme activity, inhibitor",,5 µM,39%
c1ccc(CCCC2CCN(CCCCn3nnnc3C(c3ccccc3)c3ccccc3)CC2)cc1,SLC6A3,"transporter uptake, inhibitor",HEK293,1 µM,63%
CC1CCC(C(C)C)C(O)C1 (racemic),USP51,"enzyme activity, inhibitor",,5 µM,37%
O=C(c1ccc(F)cc1)N(Cc1ccccc1)C1CCCCC1,"Sodium- and chloride-dependent GABA transporter 1 (Slc6a1, Rattus norvegicus, UniProt P23978)",transporter uptake,,10 µM,4%
Cc1ccc(-c2nn(-c3ccccc3)cc2C2c3sc(=O)[nH]c3SC3C(=O)N(c4ccccc4)C(=O)C32)cc1 (stereo not drawn),CA12,"enzyme activity, inhibitor, absorbance",,10 µM,73.9%
CC(O)c1ccc(-c2ccc(CNCCc3c[nH]c4ccccc34)o2)cc1 (stereo not drawn),DRD3,"enzyme activity, inhibitor",,10 µM,31.3%
C[C@H](CCC(=O)NCC(=O)O)[C@H]1CC[C@H]2[C@@H]3[C@H](O)C[C@@H]4C[C@H](O)CC[C@]4(C)[C@H]3C[C@H](O)[C@]12C,USP51,"enzyme activity, inhibitor",,5 µM,0%
Cc1ccc(Nc2nccc(N(C)c3ccc4c(C)n(C)nc4c3)n2)cc1S(N)(=O)=O,"Tyrosine-protein kinase Lyn (Lyn, Mus musculus, UniProt P25911)","enzyme activity, inhibitor",,10 µM,97%
Clc1ccc(C(c2ccccc2)c2nnnn2CCCCN2CCN(CCc3ccccc3)CC2)cc1 (stereo not drawn),SLC6A3,"transporter uptake, inhibitor",HEK293,1 µM,62.1%
Nc1ncnc2c1ncn2[C@@H]1O[C@H](CO)[C@@H](O)[C@H]1O,USP51,"enzyme activity, inhibitor",,5 µM,24%
Clc1ccc(C(c2ccccc2)c2nnnn2CCCCN2CCC(Cc3ccc(Cl)c(Cl)c3)CC2)cc1 (stereo not drawn),SLC6A3,"transporter uptake, inhibitor",HEK293,1 µM,67.8%
O=c1oc2cc(OCC(O)CN3CCN(c4ccc(F)cc4)CC3)ccc2c2c1CCC2 (stereo not drawn),DRD3,"enzyme activity, inhibitor",,10 µM,0%
NC(=O)NC1NC(=O)NC1=O (stereo not drawn),USP51,"enzyme activity, inhibitor",,5 µM,13%
O=C1NC(=S)C(=Cc2cn(-c3ccccc3)nc2-c2ccc(Br)cc2)S1,CA12,"enzyme activity, inhibitor, absorbance",,100 µM,75%
CCC(=O)c1ccc(OCC(O)CN2CCN(S(=O)(=O)N3CCCCC3)CC2)cc1 (stereo not drawn),DRD3,"enzyme activity, inhibitor",,10 µM,7.7%
